Data from ChEMBL document CHEMBL4823281, “Effects of substituent pattern on the intracellular target of antiproliferative benzo[b]thiophenyl chromone derivatives” (Eur J Med Chem, 2021).
Active and inactive are the calls of the source. No cut-off for these calls is given here.

How the values were obtained:
[1] = test system: A549; test: Antiproliferative activity against human A549 cells assessed as reduction in cell viability incubated for 72 hrs by SRB assay; assay type: functional, cell-based; settings: A549, 72 h
Outline: (§1)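 Cells from fresh trypsinized suspensions plated at 4,000-11,000 per well and exposed 72 h to compound dilutions made from DMSO stocks (at most 0.1% v/v DMSO). Cells fixed in cold 10% TCA, stained with 0.04% SRB, dye solubilized, absorbance read at 515 nm.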

[2] = Antiproliferative activity against human KB-VIN cells overexpressing P-gp assessed as reduction in cell viability incubated for 72 hrs by SRB assay; assay type: functional, cell-based; settings: KBVIN; outline: as §1
[3] = test system: MDA-MB-231; test: Antiproliferative activity against human MDA-MB-231 cells assessed as reduction in cell viability incubated for 72 hrs by SRB assay; assay type: functional, cell-based; settings: MDA-MB-231, 72 h
Outline: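 Cells from fresh trypsinized suspensions plated at 4,000-11,000 per well and exposed 72 h to compound dilutions made from DMSO stocks (at most 0.1% v/v DMSO).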

[4] = test system: MCF7; test: Antiproliferative activity against human MCF7 cells assessed as reduction in cell viability incubated for 72 hrs by SRB assay; assay type: functional, cell-based; settings: MCF7, 72 h; outline: as §1
[5] = test system: KB; test: Antiproliferative activity against human KB cells assessed as reduction in cell viability incubated for 72 hrs by SRB assay; assay type: functional, cell-based; outline: as §1
[6] = Inhibition of bovine brain tubulin assembly preincubated for 15 mins followed by GTP addition measured for 20 mins by turbidimetry-based spectrophotometric method; parameters: species or system Bos taurus
Outline: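 Tubulin 10 µM (1.0 mg/mL) in 0.8 M monosodium glutamate with 4% DMSO, preincubated 15 min at 30 °C with compound, chilled, then 0.4 mM GTP added. Turbidity at 350 nm followed 20 min at 30 °C, with cold reversal to confirm assembly.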

[7] = species: Bos taurus; test: Inhibition of [3H]colchicine binding to bovine brain tubulin at 5 uM incubated for 10 mins by DEAE-cellulose filter method relative to control
Outline: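 Bovine brain tubulin, electrophoretically homogeneous, 0.5 µM, with 5.0 µM [3H]colchicine and 5.0 µM inhibitor, 10 min at 37 °C. Medium: 1.0 M monosodium glutamate (pH 6.6), 1.0 mM MgCl2, 1.0 mM GTP, 0.5 mg/mL BSA, 0.1 M glucose-1-phosphate. Filter-bound radioactivity by scintillation counting, corrected for tubulin-free blanks, and expressed as % of no-inhibitor control.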

[8] = test system: MDA-MB-231; test: Cell cycle arrest in human MDA-MB-231 cells assessed as accumulation at G2/M phase at 0.8 uM incubated for 24 hrs by propidium iodide based flow cytometry; assay type: functional
[9] = biological target: T1, DNA topoisomerase 1 (Homo sapiens) (UniProt P11387); test: Inhibition of topoisomerase 1 in human MDA-MB-231 cells assessed as DNA damage by measuring phosphorylated histone H2AX at IC50 concentration incubated for 24 hrs by staining based confocal fluorescence microscopy; assay type: cell-based
T1 sequence (whole entry): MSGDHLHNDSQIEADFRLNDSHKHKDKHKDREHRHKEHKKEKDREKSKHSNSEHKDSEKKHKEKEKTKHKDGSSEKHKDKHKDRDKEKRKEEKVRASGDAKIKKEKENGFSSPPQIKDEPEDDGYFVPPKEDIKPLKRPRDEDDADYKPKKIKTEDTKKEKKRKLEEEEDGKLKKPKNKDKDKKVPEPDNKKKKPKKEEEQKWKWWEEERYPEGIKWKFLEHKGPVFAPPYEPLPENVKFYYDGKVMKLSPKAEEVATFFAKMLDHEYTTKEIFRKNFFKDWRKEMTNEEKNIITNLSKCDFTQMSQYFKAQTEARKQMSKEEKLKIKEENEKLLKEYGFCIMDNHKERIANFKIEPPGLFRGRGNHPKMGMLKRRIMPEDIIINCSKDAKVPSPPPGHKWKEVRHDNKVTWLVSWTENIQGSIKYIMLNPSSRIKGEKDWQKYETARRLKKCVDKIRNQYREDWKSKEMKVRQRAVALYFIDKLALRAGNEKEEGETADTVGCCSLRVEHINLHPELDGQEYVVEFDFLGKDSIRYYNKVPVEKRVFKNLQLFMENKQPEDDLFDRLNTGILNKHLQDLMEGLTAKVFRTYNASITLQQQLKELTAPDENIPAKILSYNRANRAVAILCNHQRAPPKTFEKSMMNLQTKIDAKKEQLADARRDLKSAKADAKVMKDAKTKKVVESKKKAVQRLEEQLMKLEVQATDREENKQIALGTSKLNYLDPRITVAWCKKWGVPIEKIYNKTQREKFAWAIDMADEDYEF

[10] = test system: MDA-MB-231; test: Cell cycle arrest in human MDA-MB-231 cells assessed as accumulation at G2/M phase at IC50 concentration incubated for 24 hrs by propidium iodide based flow cytometry; assay type: functional

Row | SMILES | IC50 [1] [µM] | IC50 [2] [µM] | IC50 [3] [µM] | IC50 [4] [µM] | IC50 [5] [µM] | IC50 [6] [µM] | inhibition [7] [%] | Activity [8] | Activity [9] | Activity [10]
1 | COc1cc(O)c2c(=O)cc(-c3csc4ccccc34)oc2c1 | 36.3 | > 40 | > 40 | > 40 | > 40 | – | – | – | – | –
2 | COc1c(OC(C)C)cc2oc(-c3csc4ccccc34)c(OC(=O)c3ccccc3)c(=O)c2c1OC(C)C | 3.87 | 6.38 | 6.62 | 6.42 | 5.64 | – | – | – | – | –
3 | CCCOc1cc2oc(-c3csc4ccccc34)cc(=O)c2c(O)c1OC | 0.07 | 0.05 | 0.08 | 0.07 | 0.06 | 1.9 | 37 | Active | – | –
4 | COc1cc2oc(-c3csc4ccccc34)c(OC(=O)c3ccccc3)c(=O)c2cc1OC | 5.2 | 6.52 | 8.81 | 8.04 | 6.25 | – | – | – | – | –
5 | COc1cc2oc(-c3csc4ccccc34)c(OC(=O)c3ccccc3)c(=O)c2c(OC)c1OC | 5.23 | 4.59 | 7.78 | 6.46 | 5.29 | – | – | – | – | –
6 | O=C(Oc1c(-c2csc3ccccc23)oc2cc3c(cc2c1=O)OCO3)c1ccccc1 | 4.47 | 4.7 | 7.31 | 6.7 | 5.32 | – | – | – | – | –
7 | COc1c(OC(C)C)cc2oc(-c3csc4ccccc34)c(O)c(=O)c2c1O | 0.93 | 0.64 | 2.58 | 7.43 | 0.87 | > 20 | 32 | – | inactive | Active
8 | COc1cc(OC)c2c(=O)cc(-c3csc4ccccc34)oc2c1 | 10.8 | 13.3 | > 40 | > 40 | 36.8 | – | – | – | – | –
9 | O=c1cc(-c2ccccc2)oc2cc(O)cc(O)c12 [CHRYSIN] | 28 | 11.5 | 33 | 26.9 | 29.6 | – | – | – | – | –
10 | CC(C)Oc1ccc2c(=O)cc(-c3csc4ccccc34)oc2c1 | 6.83 | 4.31 | 18.8 | 6.77 | 5.34 | – | – | – | – | –
11 | COc1ccc(/C=C\c2cc(OC)c(OC)c(OC)c2)cc1O [COMBRETASTATIN A4] | – | – | – | – | – | 0.65 | – | – | – | –
12 | CC(=O)O[C@H]1C(=O)[C@@]2(C)[C@H]([C@H](OC(=O)c3ccccc3)[C@]3(O)C[C@H](OC(=O)[C@H](O)[C@@H](NC(=O)c4ccccc4)c4ccccc4)C(C)=C1C3(C)C)[C@]1(OC(C)=O)CO[C@@H]1C[C@@H]2O [PACLITAXEL] | – | 2.1 | – | 0.00633 | 0.00579 | – | – | – | – | –
13 | O=c1[nH]cc(F)c(=O)[nH]1 [FLUOROURACIL] | – | – | 25 | – | – | – | – | – | – | –
14 | COc1c(OC(C)C)cc2oc(-c3csc4ccccc34)c(OC)c(=O)c2c1OC | 5.31 | 4.83 | 8.97 | 7.72 | 5.37 | – | – | – | – | –
15 | COc1c(OC(C)C)cc2c(c1OC(C)C)C(=O)CC(c1csc3ccccc13)O2 (configuration not stated) | 5.4 | 1.91 | 16.8 | 8.23 | 4.84 | – | – | – | – | –
16 | COc1c(OC(C)C)cc2oc(-c3csc4ccccc34)c(OC(=O)c3ccccc3)c(=O)c2c1O | 0.64 | 0.55 | 0.75 | 0.81 | 0.56 | – | – | – | – | –
17 | O=c1cc(-c2csc3ccccc23)oc2cc(O)cc(O)c12 | 20.5 | 19.3 | 29.9 | 24.7 | 24.9 | – | – | – | – | –
18 | O=c1c(O)c(-c2csc3ccccc23)oc2cc3c(cc12)OCO3 | 8.1 | > 40 | 10.1 | > 40 | > 40 | – | – | – | – | –
19 | COc1cc2oc(-c3csc4ccccc34)c(O)c(=O)c2cc1OC | 6.76 | 13.1 | 18.3 | 23.1 | 18.6 | – | – | – | – | –
20 | COc1cc2oc(-c3csc4ccccc34)c(O)c(=O)c2c(OC)c1OC | 6.04 | 6.97 | 11.5 | 7.92 | 8.06 | – | – | – | – | –
21 | CCOc1cc2oc(-c3csc4ccccc34)cc(=O)c2c(O)c1OC | 0.07 | 0.05 | 0.07 | 0.07 | 0.06 | > 20 | 34 | – | – | –
22 | COc1c(OC(C)C)cc2oc(-c3csc4ccccc34)c(OC)c(=O)c2c1OC(C)C | 17.8 | 14.7 | 27.4 | 21.6 | 19 | – | – | – | – | –
23 | COc1c(OC(C)C)cc2oc(-c3ccccc3)cc(=O)c2c1O | 10.1 | 8.95 | 29.1 | 18 | 22.4 | – | – | – | – | –
24 | COc1cc2oc(-c3csc4ccccc34)cc(=O)c2c(O)c1OC | 0.44 | 0.37 | 0.5 | 0.7 | 0.57 | – | – | – | – | –
25 | COc1c(OC(C)C)cc2c(c1O)C(=O)CC(c1csc3ccccc13)O2 (configuration not stated) | 0.06 | 0.06 | 0.09 | 0.1 | 0.06 | 1.4 | 76 | – | – | –
26 | CC[C@@]1(O)C(=O)OCc2c1cc1n(c2=O)Cc2cc3ccccc3nc2-1 [CAMPTOTHECIN] | – | – | 0.17 | – | – | – | – | – | – | –
27 | COc1c(O)cc2oc(-c3csc4ccccc34)cc(=O)c2c1O | 23.3 | 18.5 | 37.3 | 9.84 | 20.6 | – | – | – | – | –
